pIC50: −log10 of the molar value. Calls of active or inactive are those of the source. The rule behind the calls is not given here.
Legend:
[1] = system: CCRF-CEM; assay: Induction of apoptosis in human CCRF-CEM cells assessed as late apoptotic cells at 5 times IC50 measured after 24 hrs by Annexin V-FITC/PI staining based flow cytometry analysis (Rvb= 1.4%); assay type: functional
[2] = system: CCRF-CEM; assay: Induction of apoptosis in human CCRF-CEM cells assessed as activation of caspase 9 at 5 times IC50 measured after 24 hrs by western blot analysis; assay type: functional, cell-based
In short: (§1)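 Protein (15 µg/lane) was resolved by 10% SDS-PAGE and transferred to nitrocellulose. Blocked in 5% milk/TBST, then probed overnight at 4 °C with primary antibodies (1:1000) and HRP secondaries. Detected by ECL, with β-actin as loading control.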

[3] = system: CCRF-CEM; assay: Cell cycle arrest in human CCRF-CEM cells assessed as accumulation of cells at sub G1 phase at 5 times IC50 measured after 24 hrs by propidium iodide staining based flow cytometry analysis (Rvb= 2.77%); assay type: functional
[4] = system: CCRF-CEM; assay: Induction of apoptosis in human CCRF-CEM cells assessed as activation of caspase 3 at 5 times IC50 measured after 24 hrs by western blot analysis; assay type: functional, cell-based; in short: as §1
[5] = system: CCRF-CEM; assay: Cell cycle arrest in human CCRF-CEM cells assessed as accumulation of cells at S phase at IC50 measured after 24 hrs by propidium iodide staining based flow cytometry analysis (Rvb= 38.17%); assay type: functional
[6] = system: BJ; assay: Cytotoxicity against human BJ cells assessed as reduction in cell viability measured after 72 hrs by MTS assay; assay type: cell-based
[7] = Microsomal stability in human liver microsomes assessed as parent compound remaining at 2 uM in the presence of NADPH measured after 60 mins by RF-MS analysis; assay type: ADME, Microsome; conditions: read-out: Stability
In short: (§2)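 Human liver microsomes incubated with compound in the presence of NADPH cofactor to assess phase I oxidation. Intrinsic clearance was derived from the decline of the parent compound.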

[8] = system: CCRF-CEM; assay: Induction of apoptosis in human CCRF-CEM cells assessed as dead cells at IC50 measured after 24 hrs by Annexin V-FITC/PI staining based flow cytometry analysis (Rvb= 0.3%); assay type: functional
In short: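 They were washed in ice-cold PBS and incubated with Annexin V-FITC plus PI for 20 min at room temperature in the dark. Cells were then pelleted and resuspended in binding buffer (10 mmol/L HEPES/NaOH pH 7.4, 140 mmol/L NaCl, 2.5 mmol/L CaCl2). Read on a FACSAria II, ≥10,000 cells per sample.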

[9] = Efflux ratio of apparent permeability across basolateral to apical side to apparent permeability across apical to basolateral side in human Caco2 cells at pH 7.4 at 10 micromol/L measured after 2 hrs by RF-MS analysis; assay type: ADME, cell-based; conditions: Caco-2, pH 7.4, dose 10 µmol/L
In short: (§3)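 Efflux ratio is Papp(B→A)/Papp(A→B) from bidirectional transport across Caco-2 (2 h) or MDCK-MDR1 (1 h) monolayers. Compound was dosed in HBSS pH 7.4 and quantified by RapidFire MS/MS. Run in duplicates. ER > 2 was taken as a potential P-gp substrate.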

[10] = system: CCRF-CEM; assay: Induction of apoptosis in human CCRF-CEM cells assessed as live cells at 5 times IC50 measured after 24 hrs by Annexin V-FITC/PI staining based flow cytometry analysis (Rvb= 96.7%); assay type: functional
[11] = Efflux ratio of apparent permeability across basolateral to apical side to apparent permeability across apical to basolateral side in dog MDCK-MDR1 cells at pH 7.4 at 10 micromol/L measured after 1 hr by RF-MS analysis; assay type: ADME, cell-based, Canis lupus familiaris; conditions: MDCK-MDR1, pH 7.4, dose 10 µmol/L; in short: as §3
[12] = system: U2OS; assay: Cytotoxicity against human U2OS cells assessed as reduction in cell viability measured after 72 hrs by MTS assay; assay type: functional, cell-based
[13] = system: CEM-DNR; assay: Cytotoxicity against daunorubicin resistant human CEM-DNR cells assessed as reduction in cell viability measured after 72 hrs by MTS assay; assay type: functional, cell-based
[14] = system: CCRF-CEM; assay: Induction of apoptosis in human CCRF-CEM cells assessed as early apoptotic cells at IC50 measured after 24 hrs by Annexin V-FITC/PI staining based flow cytometry analysis (Rvb= 1.6%); assay type: functional
[15] = system: CCRF-CEM; assay: Inhibition of RNA synthesis in human CCRF-CEM cells at IC50 by […] incorporation assay (Rvb= 36.54%); assay type: functional; parameters: scale not given: the % may be the effect or the level left
[16] = Stability in human plasma assessed as parent compound remaining at 2 uM incubated for 15 mins by RF-MS analysis; assay type: ADME, cell-free; conditions: read-out: Stability
[17] = system: CCRF-CEM; assay: Inhibition of DNA synthesis in human CCRF-CEM cells at IC50 by BrdU incorporation assay (Rvb= 41.56%); assay type: functional; parameters: scale not given: the % may be the effect or the level left
[18] = Apparent permeability of the compound in human Caco2 cells assessed as recovery rate at pH 7.4 at 10 micromol/L measured after 1 hr by RF-MS analysis; assay type: ADME, cell-based; conditions: Caco-2, pH 7.4, dose 10 µmol/L, read-out: Activity
[19] = system: MRC5; assay: Cytotoxicity against human MRC5 cells assessed as reduction in cell viability measured after 72 hrs by MTS assay; assay type: cell-based; conditions: MRC5, 72 h
[20] = system: CCRF-CEM; assay: Inhibition of DNA synthesis in human CCRF-CEM cells at 5 times IC50 by BrdU incorporation assay (Rvb= 41.56%); assay type: functional; parameters: scale not given: the % may be the effect or the level left
[21] = Stability in human plasma assessed as parent compound remaining at 2 uM incubated for 60 mins by RF-MS analysis; assay type: ADME, cell-free; conditions: read-out: Stability
[22] = system: K562; assay: Cytotoxicity against human K562 cells assessed as reduction in cell viability measured after 72 hrs by MTS assay; assay type: functional, cell-based; conditions: K562, 72 h
[23] = Stability in human plasma assessed as parent compound remaining at 2 uM incubated for 30 mins by RF-MS analysis; assay type: ADME, cell-free; conditions: read-out: Stability
[24] = system: CCRF-CEM; assay: Induction of mitotic arrest in human CCRF-CEM cells assessed as phosphorylation of histone H3 at Ser10 at IC50 measured after 24 hrs by propidium iodide staining based flow cytometry analysis (Rvb= 1.72%); assay type: functional
[25] = system: CCRF-CEM; assay: Induction of apoptosis in human CCRF-CEM cells assessed as induction of PARP cleavage at 5 times IC50 measured after 24 hrs by western blot analysis; assay type: functional, cell-based; in short: as §1
[26] = system: CCRF-CEM; assay: Cell cycle arrest in human CCRF-CEM cells assessed as accumulation of cells at G2/M phase at 5 times IC50 measured after 24 hrs by propidium iodide staining based flow cytometry analysis (Rvb= 21.62%); assay type: functional
[27] = system: CCRF-CEM; assay: Cell cycle arrest in human CCRF-CEM cells assessed as accumulation of cells at S phase at 5 times IC50 measured after 24 hrs by propidium iodide staining based flow cytometry analysis (Rvb= 38.17%); assay type: functional
[28] = Microsomal stability in human liver microsomes assessed as parent compound remaining at 2 uM in the presence of NADPH measured after 15 mins by RF-MS analysis; assay type: ADME, Microsome; conditions: read-out: Stability; in short: as §2
[29] = system: CCRF-CEM; assay: Induction of apoptosis in human CCRF-CEM cells assessed as activation of caspase 8 at 5 times IC50 measured after 24 hrs by western blot analysis; assay type: functional, cell-based; in short: as §1
[30] = system: CCRF-CEM; assay: Cytotoxicity against human CCRF-CEM cells assessed as reduction in cell viability measured after 72 hrs by MTS assay; assay type: functional, cell-based
[31] = Cytotoxicity against paclitaxel resistant human K562-Tax cells assessed as reduction in cell viability measured after 72 hrs by MTS assay; assay type: functional, cell-based
[32] = system: CCRF-CEM; assay: Induction of apoptosis in human CCRF-CEM cells assessed as early apoptotic cells at 5 times IC50 measured after 24 hrs by Annexin V-FITC/PI staining based flow cytometry analysis (Rvb= 1.6%); assay type: functional

| Compound | Activity [1] | Activity [2] | Activity [3] | Activity [4] | Activity [5] | pIC50 [6] | remaining at 1 h, 2 µM [7] | Activity [8] | efflux ratio at 2 h, 10 µM [9] | Activity [10] | efflux ratio at 1 h, 10 µM [11] | pIC50 [12] | pIC50 [13] | Activity [14] | Activity [15] | remaining at 0.25 h, 2 µM [16] | Activity [17] | recovery at 1 h, 10 µM [18] | pIC50 [19] | Activity [20] | further results |
| --- | --- | --- | --- | --- | --- | --- | --- | --- | --- | --- | --- | --- | --- | --- | --- | --- | --- | --- | --- | --- | --- |
| C=C(/C=C/c1cccc(Cl)c1)[C@@H]1CC[C@]2(C(=O)O)CC[C@]3(C)[C@H](CC[C@@H]4[C@@]5(C)CC[C@H](O)C(C)(C)[C@@H]5CC[C@]43C)[C@@H]12 | 4.7% | Active | 9.13% | Active | 42.75% | < 4.30 | 81.5% | 1.4% | 2.64 | 88.5% | 2.9 | 4.76 | 4.59 | 2.1% | 18.97% | 92.3% | 35.56% | 42.1% | 4.49 | 0.4% | remaining at 1 h, 2 µM [21]: 89.5%; pIC50 [22]: 4.56; remaining at 0.5 h, 2 µM [23]: 87.9%; Activity [24]: 1.5%; Activity [25]: Active; Activity [26]: 12.28%; Activity [27]: 37.93%; remaining at 0.25 h, 2 µM [28]: 90.1%; Activity [29]: inactive; pIC50 [30]: 5.49; pIC50 [31]: 4.59; Activity [32]: 5.3% |
| C=C(/C=C/c1ccc([N+](=O)[O-])cc1)[C@@H]1CC[C@]2(C(=O)O)CC[C@]3(C)[C@H](CC[C@@H]4[C@@]5(C)CC[C@H](O)C(C)(C)[C@@H]5CC[C@]43C)[C@@H]12 | 9.6% | Active | 25.04% | Active | 28.44% | 4.61 | 53.5% | 1.8% | 2.5 | 70.9% | 3.06 | 4.71 | 4.64 | 2.4% | 34.98% | 102% | 43.17% | 58.5% | 4.72 | 3.06% | remaining at 1 h, 2 µM [21]: 69.3%; pIC50 [22]: 4.94; remaining at 0.5 h, 2 µM [23]: 79.1%; Activity [24]: 2.9%; Activity [25]: Active; Activity [26]: 12.81%; Activity [27]: 57.61%; remaining at 0.25 h, 2 µM [28]: 93.2%; Activity [29]: inactive; pIC50 [30]: 5.44; pIC50 [31]: 4.63; Activity [32]: 17.6% |

From ChEMBL document CHEMBL4828721, “Substituted dienes prepared from betulinic acid - Synthesis, cytotoxicity, mechanism of action, and pharmacological parameters” (Eur J Med Chem, 2021)
